Assay [1] concerns the target T1, Prostaglandin G/H synthase 1 (Ovis aries) (UniProt P05979).
T1 sequence (whole entry): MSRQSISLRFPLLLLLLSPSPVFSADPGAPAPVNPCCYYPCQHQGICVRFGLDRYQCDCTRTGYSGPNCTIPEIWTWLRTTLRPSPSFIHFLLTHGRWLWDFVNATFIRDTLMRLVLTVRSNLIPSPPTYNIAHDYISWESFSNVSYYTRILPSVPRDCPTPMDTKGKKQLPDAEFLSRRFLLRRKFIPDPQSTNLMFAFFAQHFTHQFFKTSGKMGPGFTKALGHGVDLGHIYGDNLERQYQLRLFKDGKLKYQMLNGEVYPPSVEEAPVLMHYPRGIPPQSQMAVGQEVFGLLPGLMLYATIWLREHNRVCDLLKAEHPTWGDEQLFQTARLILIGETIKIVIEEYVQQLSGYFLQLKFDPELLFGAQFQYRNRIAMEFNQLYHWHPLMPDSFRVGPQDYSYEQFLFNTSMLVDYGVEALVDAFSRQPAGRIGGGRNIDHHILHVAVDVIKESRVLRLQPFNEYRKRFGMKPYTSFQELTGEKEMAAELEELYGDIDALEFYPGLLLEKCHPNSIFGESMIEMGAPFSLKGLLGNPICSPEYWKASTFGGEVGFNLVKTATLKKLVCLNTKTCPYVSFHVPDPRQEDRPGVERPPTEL
Kind of assay: Inhibition of ovine COX1 assessed as residual enzyme activity at 30 uM preincubated for 5 mins by measuring 12-HHT level using HPLC method relative to control. In a few lines: (§1)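 Isolated COX-1 and COX-2 enzymes were each exposed to inhibitor at 30 μM in 0.1% DMSO vehicle. Activity was read as 12-HHT concentration as a percentage of vehicle control, n=3-5, with ANOVA and Tukey HSD versus vehicle.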

Assay [2] deals with T2, Prostaglandin E synthase (Homo sapiens, UniProt O14684).
T2 sequence (O14684 whole entry): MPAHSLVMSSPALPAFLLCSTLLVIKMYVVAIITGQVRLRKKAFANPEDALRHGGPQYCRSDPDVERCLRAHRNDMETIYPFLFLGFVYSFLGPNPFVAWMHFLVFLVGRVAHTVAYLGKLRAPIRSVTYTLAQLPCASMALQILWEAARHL
Kind of assay: Inhibition of mPGES1 in IL1-beta treated human A549 cell microsomal membrane assessed as residual enzyme activity after 1 min by measuring PGE2 level using RP-HPLC method. Format: microsomes, Microsome. In short, it runs like this:
(§2)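 Cell-free assay using microsomes from A549 cells as the PGE2 synthase source. Compounds were tested at four concentrations (10 μM, 1 μM, 100 nM, 10 nM; 1 nM where needed) in 0.1% DMSO vehicle. Read-out was PGE2 level as a percentage of vehicle control, n=3-5, with ANOVA and Tukey HSD versus vehicle.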

For assay [3], the target named is T3, Prostaglandin G/H synthase 2 (Homo sapiens) (UniProt P35354).
T3 sequence (whole entry): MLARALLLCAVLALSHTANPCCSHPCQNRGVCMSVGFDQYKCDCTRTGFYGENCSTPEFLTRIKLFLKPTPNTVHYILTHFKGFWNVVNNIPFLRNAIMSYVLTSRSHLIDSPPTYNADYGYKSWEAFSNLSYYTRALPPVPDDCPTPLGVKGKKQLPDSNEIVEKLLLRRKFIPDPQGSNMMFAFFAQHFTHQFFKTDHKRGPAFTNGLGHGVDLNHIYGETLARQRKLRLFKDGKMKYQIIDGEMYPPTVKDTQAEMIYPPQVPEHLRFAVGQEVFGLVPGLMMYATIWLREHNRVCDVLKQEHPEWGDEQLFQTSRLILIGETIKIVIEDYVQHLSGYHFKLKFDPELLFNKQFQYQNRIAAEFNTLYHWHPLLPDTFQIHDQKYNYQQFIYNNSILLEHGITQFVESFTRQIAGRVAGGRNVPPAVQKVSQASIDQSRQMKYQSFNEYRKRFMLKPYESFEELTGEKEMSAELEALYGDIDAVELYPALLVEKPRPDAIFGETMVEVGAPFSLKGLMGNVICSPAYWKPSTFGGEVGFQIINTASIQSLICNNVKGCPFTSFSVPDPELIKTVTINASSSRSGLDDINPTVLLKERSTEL
Kind of assay: Inhibition of human recombinant COX2 assessed as residual activity at 30 uM preincubated for 5 mins by measuring 12-HHT level using HPLC method relative to control. In a few lines: as §1

Assay [4] deals with T4, Prostaglandin E synthase (Homo sapiens) (UniProt O14684).
T4 sequence (whole entry): T2 sequence (O14684 whole entry)
Kind of assay: Inhibition of mPGES1 in IL1-beta treated human A549 cell microsomal membrane assessed as residual enzyme activity at 10 uM after 1 min by measuring PGE2 level using RP-HPLC method relative to control. As to conditions: Microsome. Format: microsomes. In short, it runs like this: as §2

Assay [5] is described as follows: Inhibition of 5-lipoxygenase in bovine polymorphonuclear leucocytes assessed as formation of LTB4 by HPLC method. Format: cell-based. As to conditions: Bos taurus.
The target of assay [6] is T2, Prostaglandin E synthase. Kind of assay: Inhibition of mPGES1 in IL1-beta treated human A549 cell microsomal membrane assessed as blockade of PGH2 to PGE2 conversion after 1 min. Format: microsomes, Microsome. In short, it runs like this:
as §2

Assay [7] in a line: Inhibition of rat mPGES1.

By IC50 is commonly meant the concentration needed to halve the response being measured.

Molecules are shown by their SMILES. The source made the active and inactive calls. No cut-off for these calls is given here.

On to `CC1(C)Cc2c(-c3ccccc3)c(-c3ccc(Cl)cc3)c(CC(=O)NS(=O)(=O)c3ccccc3)n2C1`, for which the Activity in assay [1] worked out at 25.8%; in assay [3] it was 43.4%; in assay [4], 28.7%. Besides, the IC50 on Prostaglandin E synthase [2] came to 4500 nM; in assay [5] it was 250 nM.

On to `CC1(C)Cc2c(-c3ccccc3)c(-c3ccc(Cl)cc3)c(CC(=O)NS(C)(=O)=O)n2C1`, for which the Activity in assay [4] was 63.1%. The IC50 in assay [5] worked out at 230 nM.

On to `CC1(C)Cc2c(-c3ccccc3)c(-c3ccc(C(F)(F)F)cc3)c(CC(=O)O)n2C1`, for which the Activity in assay [4] was 56.1%. Besides, the IC50 in assay [5] came out at 310 nM.

Turning to `CC1(C)Cc2c(-c3ccccc3)c(-c3ccc(Cl)cc3)c(Cc3nnn[nH]3)n2C1`, the results for the Activity in assay [1], in assay [3] and in assay [4] were 37.4%, 46.5% and 27.9%, respectively. For the same compound, the IC50 on Prostaglandin E synthase [2] turned out to be 3900 nM; in assay [5] it was 500 nM.

On to `Cc1ccc(S(=O)(=O)NC(=O)Cc2c(-c3ccc(Cl)cc3)c(-c3ccccc3)c3n2CC(C)(C)C3)cc1`, for which the Activity in assay [1] stood at 8.6%; in assay [3] it was 13.6%; in assay [4] it was 32.2%. The IC50 at Prostaglandin E synthase [2] came to 4800 nM; in assay [5], 260 nM.

Turning to `CC1(C)Cc2c(-c3ccccc3)c(-c3ccc([N+](=O)[O-])cc3)c(CC(=O)O)n2C1`, the Activity in assay [4] was 58.8%. Moreover, in assay [5], the IC50 came to 1500 nM.

Take `CC1(C)Cc2c(-c3ccccc3)c(-c3ccc(Cl)cc3)c(CC(=O)O)n2C1` [LICOFELONE]: the Activity was 12.4% in assay [1], 53.7% in assay [3] and 44.9% in assay [4]. In addition, the IC50 on Prostaglandin E synthase [6] turned out to be 6000 nM; at Prostaglandin E synthase [2] it was 6700 nM; in assay [5], 180 nM.

Take `Cc1ccc(S(=O)(=O)NC(=O)CCc2c(-c3ccc(Cl)cc3)c(-c3ccccc3)c3n2CC(C)(C)C3)cc1`: the Activity in assay [1] came to 29.2%; in assay [4] it was 23.2%. Besides, the IC50 at Prostaglandin E synthase [2] was determined as 2100 nM. In assay [3], the outcome was inactive.

For the compound `CC(C)c1ccc2c(c1)c(SC(C)(C)C)c(CC(C)(C)C(=O)O)n2Cc1ccc(Cl)cc1`, the results for the Activity in assay [1], in assay [3] and in assay [4] were 19.5%, 56.7% and 22.5%, respectively. The compound further had an IC50 in assay [7] of 3200 nM.

As for `CC1(C)Cc2c(-c3ccccc3)c(-c3ccc4ccoc4c3)c(CC(=O)O)n2C1`, the values for the Activity in assay [1], in assay [3] and in assay [4] were 94%, 75.8% and 42.1%, respectively. For the same compound, at Prostaglandin E synthase [2], the IC50 was 6200 nM.

Take `CC1(C)Cc2c(-c3ccccc3)c(-c3ccc(C(C)(C)C)cc3)c(CC(=O)O)n2C1`: the result in assay [1] and in assay [3] was inactive. For the same compound, in assay [4], the Activity worked out at 53.8%. In addition, in assay [5], the IC50 was determined as 180 nM.

Turning to `CCC1(CC)Cc2c(-c3ccccc3)c(-c3ccc(Cl)cc3)c(CC(=O)NS(C)(=O)=O)n2C1`, the IC50 on Prostaglandin E synthase [2] was 5900 nM. Moreover, the Activity in assay [4] worked out at 38.5%.

Regarding `O=C(O)Cc1c(-c2ccc(Cl)cc2)c(-c2ccccc2)c2n1CCC2`, the Activity in assay [4] was determined as 65.3%. The IC50 in assay [5] was determined as 1600 nM.

On to `CC1(C)Cc2c(-c3ccccc3)c(-c3ccc(Cl)cc3)c(CCC(=O)O)n2C1`, for which the Activity in assay [1] came out at 82.9%; in assay [4], 47.4%. Also, the IC50 on Prostaglandin E synthase [2] worked out at 7200 nM. Moreover, the outcome in assay [3] was inactive.

For the compound `O=C(O)CCc1c(-c2ccc(Cl)cc2)c(-c2ccccc2)c2n1CCC2`, the IC50 on Prostaglandin E synthase [2] stood at 1800 nM; in assay [5], 1900 nM. In assay [4], the Activity is 20.8%.

These data come from ChEMBL document CHEMBL1158497, “Arylpyrrolizines as inhibitors of microsomal prostaglandin E2 synthase-1 (mPGES-1) or as dual inhibitors of mPGES-1 and 5-lipoxygenase (5-LOX)” (J Med Chem, 2009).
